Shown is part of a subset that was picked to be rich in hits.
UPR XBP1 act: adaptive UPR (XBP1) activation | CHO-XBP1 luciferase reporter, IRE1-XBP1 UPR activation, luminescence; percent of tunicamycin response, DMSO as zero | activation, % at 20 µM | 330,000 compounds, 0.33% hits | AID 463104;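 active = versus positive control, 20 µM dose yields 30% or more activation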;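 also: 100% = tunicamycin at 10 µg/mL and 0% = DMSO only wells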
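Test system: CHO-XBP1 luciferase reporter cells | Buffer or medium: Serum-containing F12 medium, 10% FBS | Schedule: 6 h compound exposure at 37 °C, 5% CO2 | Detection: Steady-Glo luciferase glow luminescence, 10 min after reagent addition | Read-out basis: Activation, % of tunicamycin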
T cruzi repl: T. cruzi replication inhibition. AID 1885. 300,000 compounds, 1.4% hits. inhibition, % (concentration not given with the values). T. cruzi beta-gal in NIH3T3, luminescence, 90 h;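 active = mean inhibition across valid replicates above about 55%, limit read from the data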;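 also: signal also drops with host cell toxicity which is not excluded here; 0% = plate median of DMSO wells and 100% = zero luminescence signal; higher percent means less beta-gal luminescence so fewer parasites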
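System – NIH/3T3 host cells with β-galactosidase reporter T. cruzi · Doses – single 50 nL compound addition per well in DMSO · Reagent – 5000 T. cruzi trypomastigotes/well · Medium – Low-serum DMEM with 2% FBS · Timing – ≥90 h infection period, 3 h prior cell attachment · Evaluation – parasite load inhibition, % · Technique – GalScreen luminescence, 60 min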
CHOP UPR activ: activators of apoptotic arm of unfolded protein response (CHOP). CHO-CHOP luciferase reporter, UPR activation, luminescence; percent of tunicamycin response over DMSO baseline. activation, % at 10 µM. 330,000 compounds, 0.34% hits;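 active = at 10 µM dose, activation of 40% or more, normalized to positive control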;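 also: 100% = tunicamycin at 10 µg/mL and 0% = DMSO alone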
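Assay system: CHO cells with stable CHOP pathway luciferase reporter; Buffer or medium: F12 plus 10% serum; Times: 16-18 h cell attachment, then 6 h compound exposure, 37 °C; Signal: luciferase luminescence; Read-out basis: percent activation relative to tunicamycin control; Control set: tunicamycin high control, DMSO low control.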
CHOP inhibitor: CHOP inhibition in unfolded protein response; inhibition, % at 10 µM; CHO-K1 CHOP-promoter luciferase, tunicamycin-induced, 15-18 h; AID 2732; 220,000 compounds, 3.8% hits;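 active = compounds that reduced the stress-induced luciferase reporter signal by more than about 70% of percent inhibition, limit read from the data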;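 also: 0% = tunicamycin plus vehicle and 100% = wells without tunicamycin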
L major viab: reduces viability of Leishmania major promastigotes; 200,000 compounds, 9% hits; AID 1063; resazurin fluorescence viability; inhibition, % at 10 µM; in the data active = inhibition above about 50%;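 also: promastigotes grown with compound for 44 hours at 28 °C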
Dynein transport: blocks dynein driven cargo transport along microtubules; 3617.4 mouse cells, GR-EGFP nuclear translocation imaging; test concentration mostly 20 µM; stimulated with dexamethasone, 1 µM; hits give low values; z-score, hits read low; 220,000 compounds, 0.47% hits; AID 1381;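 active = plate z-score of nuclear minus cytoplasmic receptor signal below a set negative limit, without overly bright fluorescence or cell loss, cut at about -3.5 in these data, passing the limit was not always enough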;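 also: z-score of nuclear minus cytoplasmic ring GR-EGFP intensity difference per well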
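Buffer or medium: tetracycline-free induction medium containing charcoal-stripped FBS / Reagent: dexamethasone agonist, 1.0 µM final, for 30 min / Technique: automated 10x imaging of fixed Hoechst-stained cells / Times: induction 48 h, compound 1 h, agonist 30 min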
* = called active by the depositor; x = no result given.

SMILES	UPR XBP1 act	T cruzi repl	CHOP UPR activ	CHOP inhibitor	L major viab	Dynein transport
NC(=O)c1ccc(Oc2cccc3cccnc23)c([N+](=O)[O-])c1	-1	-5	-2	13	3	-0.3
COc1ccc(OC)c2c1C(=O)C(Cl)=C(Cl)C2=O	-11	11	-8	106*	x	-5.4*
CCn1nc(C(=O)OCC(=O)N(CCC#N)c2ccccc2)c2ccccc2c1=O	0	x	-1	x	x	x
CC(C)CC(=O)NC(=S)Nc1cccc(NC(=O)c2ccccc2Cl)c1	0	-11	1	36	18	-0.28
COc1ccc(CCNC(=O)COc2ccc(N(C)S(=O)(=O)c3ccc(Cl)cc3)cc2)cc1	x	39	x	25	97*	-0.68
COc1ccccc1Oc1ccc(S(=O)(=O)N2CCCC2)cc1	0	10	1	13	99*	-0.27
CN(C(=O)Nc1ccccc1)C1CCS(=O)(=O)C1 (configuration not stated)	0	x	2	3	-2	0.07
CCc1ccc(S(=O)(=O)N2CCN(c3ncccn3)CC2)cc1	-4	6	1	x	x	x
CCN(CC)CCN(C)Cc1ccc(Br)cc1	0	27	-1	1	89*	2
CCOc1ccc(NC(=O)C2CC(=O)N(CC)C(=Nc3ccc4c(c3)OCO4)S2)cc1 (configuration not stated)	1	14	-1	72*	-1	0.35
Cc1cc(C(=O)N/N=C/c2sc(N3CCOCC3)nc2-c2ccccc2)c(C)o1	-2	49	3	-25	52*	1
Cn1c(SCCC#N)nnc1-c1ccccc1F	1	0	1	-1	-8	-0.056
CCc1ccccc1OCC(=O)NNCC(=O)Nc1cccc(C#N)c1	-1	x	2	x	x	x
OCCN(CCO)CC(O)COCCC12CC3CC(CC(C3)C1)C2 (configuration not stated)	3	12	-5	9	71*	-0.72
O=C(NC(=S)Nc1cccc(Cl)c1N1CCCCC1)c1ccc2c(c1)OCCO2	1	35	1	35	97*	0.89
O=C(c1cc(N2C(=O)C3C4CCC(C4)C3C2=O)ccc1Cl)N1CCN(c2ccc(F)cc2)CC1 (configuration not stated)	-3	22	0	31	75*	0.54
COc1ccc(S(=O)(=O)NCCc2nnc3ccc(SCC(=O)Nc4nc(C)cs4)nn23)cc1	-4	15	-1	57	-5	-1.1
COc1cc2c(cc1NC(=S)NC(=O)/C=C/c1ccc(OC)c(OC)c1)oc1ccccc12	x	x	x	-35	46	0.38
O=C(NCc1ccc(Cl)cc1)C1CCN(S(=O)(=O)c2cccnc2)CC1	-4	4	-1	x	x	x
CCCCCCc1cc2cc(S(=O)(=O)c3ccc(Cl)cc3)c(=O)oc2cc1O	-4	-1	2	69	-7	3.8
O=c1cc(CN2CCN(Cc3ccccc3)CC2)c2ccc(O)c(O)c2o1	63*	51	4	x	x	x
CSc1nn(CCc2ccncc2)c(=S)s1	6	-8	-3	-18	56*	-0.88
COc1cc(CN2CCN(Cc3ccc4cc(F)ccc4n3)CC2CCO)cc(OC)c1 (configuration not stated)	-5	25	-1	x	x	x
COc1ccc(NC(=O)/C(C#N)=C/c2c(C)nn(-c3ccc(F)cc3)c2Cl)cc1Cl	17	-1	5	11	96*	-0.23
O=C(N/N=C/c1sc2ccccc2c1O)c1ccccc1	3	21	0	65	98*	1.5
C=CCc1cc(Cl)ccc1OCCCNCCO	-3	38	-1	23	98*	0.15
CCOC(=O)c1c(NC(=O)CN2C(=O)NC3(CCCC3)C2=O)sc(C)c1CC	3	14	1	x	x	x
CS(=O)(=O)c1ccc(Sc2nc3ccccc3s2)c([N+](=O)[O-])c1	-2	4	2	6	80*	2.2
Cc1[nH]n(-c2ccc([N+](=O)[O-])cc2)c(=O)c1C=NCCN1CCN(C(=O)c2ccc(Br)cc2)CC1	-1	66*	-2	33	0	-0.58
Cc1cc(C(=O)COC(=O)c2ccc[nH]c2=O)c(C)n1-c1ccc(Br)cc1	-2	-9	2	19	8	-0.67
